# Test results published in ChEMBL document CHEMBL1275435, “A naturally occurring proline-to-alanine amino acid change in Fks1p in Candida parapsilosis, Candida orthopsilosis, and Candida metapsilosis accounts for reduced echinocandin susceptibility” (Antimicrob Agents Chemother, 2008).
# *1 amine or outer side, *2 acyl side, *3 side chain or, on linkers, in order; H or OH if unused. Where a SMILES comes first, the peptide text is derived from it. Bridges are numbered along the chain shown (N, C = ends). [ ]: non-standard residue; d: D form. The star is where a group is joined. pTerphenylCO(4''-OnC5H11) = CCCCCOc1ccc(-c2ccc(-c3ccc(C(=O)*)cc3)cc2)cc1; Orn(4R-OH,5R-OH) = O=C([C@H](C[C@@H](O)[C@@H](O)N[*:3])N[*:1])[*:2]; hTyr(3S-OH,4S-OH) = N[C@H](C(=O)O)[C@H](O)[C@@H](O)c1ccc(O)cc1; Pro(3S-OH,4S-Me) = C[C@H]1CN[C@H](C(=O)O)[C@H]1O; Hyp = O=C(O)[C@@H]1C[C@@H](O)CN1
# Columns and labels:
# [1] = Inhibition of Candida parapsilosis H5 glucan synthase assessed as [3H]UDPG incorporation
# Outline: (§1)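 Cells were grown with vigorous shaking at 30°C to early stationary phase in YPD. Membrane GS was partially purified by product entrapment, using 10-fold more cells for low-activity strains. The polymerization assay was started by adding GS, with drug serially diluted from 0.01 to 10,000 ng/ml. Reactions ran 60 min at 25°C and were stopped on ice. IC50 came from sigmoidal variable-slope fits, as arithmetic means ± SD of three repetitions on three days.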
# Candida albicans [2] = experiment: Antifungal activity against Candida albicans Sc5314 by CLSI method; format: functional
# [3] = Inhibition of Candida metapsilosis 960161 glucan synthase assessed as [3H]UDPG incorporation; outline: as §1
# Nakaseomyces glabratus [4] = experiment: Antifungal activity against Candida glabrata T51916 by CLSI method; format: functional
# [5] = Inhibition of Candida albicans ATCC 90028 glucan synthase assessed as [3H]UDPG incorporation; outline: as §1
# Candida albicans [6] = experiment: Antifungal activity against Candida albicans ATCC 90028 by CLSI method; format: functional
# Candida metapsilosis [7] = experiment: Antifungal activity against Candida metapsilosis 960161 by CLSI method; format: functional; conditions: Lodderomyces metapsilosis
# [8] = Inhibition of Candida parapsilosis ATCC 22019 glucan synthase by assessed as [3H]UDPG incorporation; outline: as §1
# [9] = Inhibition of Candida glabrata ATCC 90030 glucan synthase assessed as [3H]UDPG incorporation; design: species or system Nakaseomyces glabratus; outline: as §1
# Candida albicans [10] = experiment: Antifungal activity against Candida albicans M122 by CLSI method; format: functional
# Saccharomyces cerevisiae [11] = experiment: Antifungal activity against FKS1 deficient Saccharomyces cerevisiae BY4742 by CLSI method; format: functional
# [12] = Inhibition of Saccharomyces cerevisiae BY4742 glucan synthase assessed as [3H]UDPG incorporation; outline: as §1
# [13] = Inhibition of Candida orthopsilosis 981224 glucan synthase assessed as [3H]UDPG incorporation; outline: as §1
# Nakaseomyces glabratus [14] = experiment: Antifungal activity against Candida glabrata ATCC 90030 by CLSI method; format: functional
# Candida metapsilosis [15] = experiment: Antifungal activity against Candida metapsilosis am-2006-0113 by CLSI method; format: functional; conditions: Lodderomyces metapsilosis
# Candida parapsilosis [16] = experiment: Antifungal activity against Candida parapsilosis H4 by CLSI method; format: functional; conditions: Lodderomyces parapsilosis
# [17] = Inhibition of Saccharomyces cerevisiae BY4742-FKS1P649A mutant glucan synthase assessed as [3H]UDPG incorporation; outline: as §1
# Candida orthopsilosis [18] = experiment: Antifungal activity against Candida orthopsilosis 981224 by CLSI method; format: functional; conditions: Lodderomyces orthopsilosis
# [19] = Inhibition of Candida albicans M122 glucan synthase assessed as [3H]UDPG incorporation; outline: as §1
# Candida parapsilosis [20] = experiment: Antifungal activity against Candida parapsilosis H5 by CLSI method; format: functional; conditions: Lodderomyces parapsilosis
# [21] = Inhibition of Candida metapsilosis am-2006-0113 glucan synthase assessed as [3H]UDPG incorporation; outline: as §1
# [22] = Inhibition of Candida albicans ATCC 36082 glucan synthase assessed as [3H]UDPG incorporation; outline: as §1
# Saccharomyces cerevisiae [23] = experiment: Antifungal activity against Saccharomyces cerevisiae BY4742 by CLSI method; format: functional
# Candida orthopsilosis [24] = experiment: Antifungal activity against Candida orthopsilosis H10 by CLSI method; format: functional; conditions: Lodderomyces orthopsilosis
# Candida parapsilosis [25] = experiment: Antifungal activity against Candida parapsilosis ATCC 22019 by CLSI method; format: functional; conditions: Lodderomyces parapsilosis
# [26] = Inhibition of Candida albicans Sc5314 glucan synthase assessed as [3H]UDPG incorporation; outline: as §1
# [27] = Inhibition of Candida parapsilosis H4 glucan synthase assessed as [3H]UDPG incorporation; outline: as §1
# [28] = Inhibition of Candida glabrata T51916 glucan synthase assessed as [3H]UDPG incorporation; design: species or system Nakaseomyces glabratus; outline: as §1
# Saccharomyces cerevisiae [29] = experiment: Antifungal activity against Saccharomyces cerevisiae BY4742-FKS1P649A mutant by CLSI method; format: functional
# Outline: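 Broth microdilution following CLSI M27-A2, run in YPD broth (1% yeast extract, 2% Bacto peptone, 2% dextrose). MICs are geometric means of at least three repetitions on three separate days.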
# [30] = Inhibition of Candida orthopsilosis H10 glucan synthase assessed as [3H]UDPG incorporation; outline: as §1
# Candida albicans [31] = experiment: Antifungal activity against Candida albicans ATCC 36082 by CLSI method; format: functional
compound,measurement,setting,value
"CCCCCOc1ccc(-c2ccc(-c3ccc(C(=O)N[C@H]4C[C@@H](O)[C@@H](O)NC(=O)[C@@H]5[C@@H](O)[C@@H](C)CN5C(=O)[C@H]([C@@H](C)O)NC(=O)[C@H]([C@H](O)[C@@H](O)c5ccc(O)cc5)NC(=O)[C@@H]5C[C@@H](O)CN5C(=O)[C@H]([C@@H](C)O)NC4=O)cc3)cc2)cc1 [ANIDULAFUNGIN] ({pTerphenylCO(4''-OnC5H11)}-[Orn(4R-OH,5R-OH)]T[Hyp][hTyr(3S-OH,4S-OH)]T[Pro(3S-OH,4S-Me)]; lactam 1-C)",IC50,[1],0.23707 µg/mL
same,Ki,[1],0.43167 µg/mL
same,MIC,Candida albicans [2],0.08 µg/mL
same,IC50,[3],0.1333 µg/mL
same,Ki,[3],0.129 µg/mL
same,MIC,Nakaseomyces glabratus [4],1.59 µg/mL
same,IC50,[5],0.00163 µg/mL
same,Ki,[5],0.00143 µg/mL
same,MIC,Candida albicans [6],0.02 µg/mL
same,MIC,Candida metapsilosis [7],0.79 µg/mL
same,IC50,[8],0.44203 µg/mL
same,Ki,[8],0.6395 µg/mL
same,IC50,[9],0.00377 µg/mL
same,MIC,Candida albicans [10],0.15 µg/mL
same,MIC,Saccharomyces cerevisiae [11],0.015 µg/mL
same,IC50,[12],0.10737 µg/mL
same,Ki,[12],0.06895 µg/mL
same,IC50,[13],0.1419 µg/mL
same,Ki,[13],0.0465 µg/mL
same,MIC,Nakaseomyces glabratus [14],0.05 µg/mL
same,MIC,Candida metapsilosis [15],0.63 µg/mL
same,MIC,Candida parapsilosis [16],2.24 µg/mL
same,IC50,[17],1.663 µg/mL
same,Ki,[17],2.374 µg/mL
same,MIC,Candida orthopsilosis [18],1.26 µg/mL
same,IC50,[19],0.53013 µg/mL
same,Ki,[19],0.646 µg/mL
same,MIC,Candida parapsilosis [20],1.59 µg/mL
same,IC50,[21],0.1264 µg/mL
same,Ki,[21],0.0414 µg/mL
same,IC50,[22],0.00183 µg/mL
same,Ki,[22],0.00063 µg/mL
same,MIC,Saccharomyces cerevisiae [23],0.03 µg/mL
same,MIC,Candida orthopsilosis [24],0.79 µg/mL
same,MIC,Candida parapsilosis [25],1.1 µg/mL
same,IC50,[26],0.00089 µg/mL
same,Ki,[26],0.00133 µg/mL
same,IC50,[27],0.11012 µg/mL
same,Ki,[27],0.3685 µg/mL
same,IC50,[28],0.20686 µg/mL
same,Ki,[28],0.712 µg/mL
same,MIC,Saccharomyces cerevisiae [29],0.5 µg/mL
same,IC50,[30],0.16317 µg/mL
same,Ki,[30],0.111 µg/mL
same,MIC,Candida albicans [31],0.02 µg/mL
